Laboratory results taken from ChEMBL document CHEMBL1811845, “Modulation of GABAA-receptors by honokiol and derivatives: subtype selectivity and structure-activity relationship” (J Med Chem, 2011).

Tested on: Oocyte
Assay: Modulation of GABA alpha1beta2gamma2s receptor expressed in Xenopus laevis oocytes assessed as potentiation of GABA-induced chloride current at holding potential -70 mV by two-microelectrode voltage clamp technique relative to GABA
Type: cell-based
In short: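 Oocytes were injected with α1, β2 and γ2s cRNAs mixed 1:1:10 and stored at 18 °C in ND96 (pH 7.4). GABA was applied at a concentration giving 3–7% of maximal current, determined for each oocyte. Enhancement was taken as (I(GABA+compound)/IGABA) − 1. Concentration–response data were fitted to a Hill equation. Control solutions carried equal DMSO, at most 0.3%.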

C=CCc1ccc(O)c(-c2ccc(O)c(CC=C)c2)c1 [HONOKIOL]
Smax: 1320%
